Laboratory results as given in ChEMBL document CHEMBL4359879, “Synthesis and evaluation of 2-carboxy indole derivatives as potent and selective anti-leukemic agents” (Eur J Med Chem, 2019).
The source made the active and inactive calls. The calls are words filed in the database; no cut-off is given here.

Legend:
[1] = tested on: HL-60; test: Effect on human HL60 cells assessed as fold change in ATP6AP1L gene expression at 1.085 uM incubated for 6 hrs by microarray-based method; format: functional
How it was run: (§1)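 HL60 cells were treated in triplicate with 1.085 µM or vehicle for 6 h. Total RNA was extracted with on-column DNase treatment and profiled on expression arrays.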

[2] = tested on: HL-60; test: Effect on human HL60 cells assessed as fold change in TAF15 gene expression at 1.085 uM incubated for 6 hrs by microarray-based method; format: functional; how it was run: as §1
[3] = tested on: HL-60; test: Effect on human HL60 cells assessed as fold change in LILRA5 gene expression at 1.085 uM incubated for 6 hrs by microarray-based method; format: functional; how it was run: as §1
[4] = tested on: HL-60; test: Effect on human HL60 cells assessed as fold change in LSMEM1 gene expression at 1.085 uM incubated for 6 hrs by microarray-based method; format: functional; how it was run: as §1
[5] = tested on: HL-60; test: Induction of cell cycle arrest in human HL60 cells assessed as accumulation of cells at S phase at EC50 incubated for 18 hrs by PI staining based flow cytometric analysis (reference value: 19.0%); format: functional
[6] = target: T1, Tubulin (Homo sapiens) (UniProt P68371+Q9H4B7+P0DPH7+P68366+Q13509+Q71U36+P04350+Q3ZCM7+P07437+P68363+Q9BQE3+Q6PEY2+Q13885+Q9BVA1+Q9BUF5); test: Induction of microtubule network depolymerization in human HeLa cells assessed as formation of condensed chromosomes at 500 nM incubated for 18 hrs by DAPI staining based fluorescence microscopic method; format: cell-based
How it was run: (§2)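 HeLa cells (100,000/mL) cultured overnight on glass-bottom dishes, then exposed to 500 nM or 1 μM, or DMSO, for 18 h. Permeabilized (0.5% Triton X-100) and fixed (3.7% formaldehyde). Stained overnight at 4 °C with anti-β-tubulin, then Alexa Fluor 647 secondary for 1 h at room temperature, and DAPI 1 μg/mL for 10 min. Examined by fluorescence microscopy.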

[7] = target: T1, Tubulin (Homo sapiens); test: Induction of microtubule network depolymerization in human HeLa cells at 1 uM incubated for 18 hrs by DAPI staining based fluorescence microscopic method; format: cell-based; how it was run: as §2

Activity [6]: Active
Activity [7]: Active
SMILES: COC(=O)c1[nH]c2cc(OC)ccc2c1-c1ccc(C(F)(F)F)cc1
fold change (FC) [1]: -1.53
fold change (FC) [2]: 1.75
fold change (FC) [3]: -1.64
fold change (FC) [4]: -1.69
Activity [5]: 8.92%
